From PubChem
A selection: hits, their analogues and other compounds. The true share with any hit is near 4.5%.
TAAR1 ag – agonists of human TAAR1; activation, % at 3 µM; Q96RJ0; 0.99% of 360,000 active; CHO RD-HGA16 TAAR1, Fluo-8 calcium fluorescence; vehicle wells 0%, saturating PEA agonist 100%;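 active = activation above the mean activation of all test compounds in the run plus 3 SD, cut at about 38% in these data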
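Test system: RD-HGA16 (CHO) cells co-expressing Gα16 and hTAAR1 / Benchmarks: DMSO vehicle as 0%, PEA at EC100 as 100% / Repeats: no replicates (n 1) / Measure: % activation from peak over basal fluorescence ratio, DMSO-to-PEA scaled / Timing: 17-24 h plating, Fluo-8 75 min 37 °C, 30 min RT / Technique: kinetic Fluo-8 calcium fluorescence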
OX1R antag-1 – blocks the human orexin 1 receptor | O43613 | OX1R-expressing cells, FRET antagonist read-out | inhibition, % at 6.6 µM | 1.8% of 330,000 active | AID 485270; in the data active = inhibition mostly above about 38%, no sharp cut-off; inactive = mostly below about 40%;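 note: 0% = agonist challenge alone and 100% = reference antagonist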
Target sequence (O43613 whole entry, looked up): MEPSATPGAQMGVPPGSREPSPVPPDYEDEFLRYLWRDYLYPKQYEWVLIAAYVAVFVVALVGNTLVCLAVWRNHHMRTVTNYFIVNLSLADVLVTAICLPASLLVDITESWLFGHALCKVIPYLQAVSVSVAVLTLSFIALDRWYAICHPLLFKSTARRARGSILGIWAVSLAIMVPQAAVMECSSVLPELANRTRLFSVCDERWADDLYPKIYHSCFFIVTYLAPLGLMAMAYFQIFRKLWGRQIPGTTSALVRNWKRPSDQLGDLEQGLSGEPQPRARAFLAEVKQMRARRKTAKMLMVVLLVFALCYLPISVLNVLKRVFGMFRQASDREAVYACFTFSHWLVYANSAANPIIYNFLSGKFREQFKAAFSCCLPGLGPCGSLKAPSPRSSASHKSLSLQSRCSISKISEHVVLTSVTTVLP
TAAR1 antagonist – human TAAR1 antagonism | CHO RD-HGA16 TAAR1, Fluo-8 calcium fluorescence, antagonist | Q96RJ0 | 1.5% of 360,000 active | inhibition, % at 3 µM;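 active = inhibition above a per-plate cutoff, the mean inhibition of test compounds on that plate plus 3 SD, cut at about 49% in these data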;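 note: 0% = DMSO plus EC80 beta-PEA response and 100% = DMSO alone without agonist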
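Assay system: CHO-derived RD-HGA16 cells stably expressing human TAAR1 plus Gα16. Timing: 140 s kinetic read after compound, 140 s after agonist. Technique: kinetic Fluo-8 calcium fluorescence measurement. Measure: % inhibition of agonist calcium response.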
CHO parental Ca – signal in parental CHO cells, OX1R antagonist counter-screen | parental CHO-K1, ATP-induced calcium, Fluo-8 fluorescence | 0.63% of 330,000 active | AID 463079 | inhibition, % at 5.6 µM;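 active = inhibition above that plate's mean sample inhibition plus 3 SD, cut at about 26% in these data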;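 note: 0% = ATP-challenged DMSO wells and 100% = DMSO wells without ATP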
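Material: Parental CHO cells | Reagent: ATP | Compound dosing: Single nominal dose of 5.6 µM per compound | Detection: Intracellular calcium via Fluo-8 no-wash fluorescent dye | Read-out: % inhibition of ATP-induced calcium mobilization | Benchmarks: Low control ATP plus DMSO, high control DMSO only | Replicates: Singlicate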
OX1R antag-2 – antagonists of human orexin 1 receptor | 0.43% of 330,000 active | CHO/OX1R cells, Fluo-8 calcium fluorescence, orexin A | inhibition, % at 5 µM;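 active = inhibition above its plate's threshold, mean inhibition of all tested compounds on the plate plus 3 SD, cut at about 37% in these data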;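 note: 0% = orexin A challenge wells and 100% = SB-334867-A antagonist wells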
GPR7 antag – human neuropeptides B/W receptor 1 antagonism; inhibition, % at 4.4 µM; 1.1% of 290,000 active; GPR7-expressing cells, fluorescence antagonist assay; P48145; in the data active = inhibition above about 16%, passing the limit was not always enough;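 note: cells stimulated with the agonist NPW; 0% = agonist with vehicle and 100% = vehicle without agonist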
nonsel antag count – nonselective antagonist in TAAR1 antagonist counter-screen; 77% of 2,400 active; inhibition, % at 3 µM; shares compounds with TAAR1 antagonist; counterscreen cell line, calcium fluorescence, antagonist mode; in the data active = inhibition above about 22%;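 note: CHO-Ga16 host cells stimulated with ATP at an EC80 level; 0% = agonist EC80 plus vehicle and 100% = vehicle without agonist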
TAAR1 ant conf – human TAAR1 antagonism, confirmed | shares compounds with TAAR1 antagonist | TAAR1-expressing cells, fluorescence antagonist read-out | inhibition, % at 3 µM | 40% of 2,400 active; in the data active = inhibition above about 49%;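 note: CHO-Ga16 host cells challenged with agonist PEA near its EC80; 0% = agonist at EC80 plus vehicle and 100% = vehicle with no agonist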
Ga16 ag counter – counter-screen for TAAR1 antagonists: nonselective Ga16 agonists | shares compounds with TAAR1 antagonist | Ga16-expressing cells, calcium fluorescence, agonist counterscreen | activation, % at 3 µM | 18% of 2,400 active; in the data active = activation above about 12%;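 note: 0% = vehicle wells and 100% = saturating stimulus response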
TAAR1 ag count – activates human TAAR1 in antagonist counter-screen; shares compounds with TAAR1 antagonist; hTAAR1 cell line, fluorescence activation, agonist mode; AID 651955; activation, % at 3 µM; 2% of 2,400 active; in the data active = activation above about 37%;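 note: CHO cells stably expressing TAAR1 with calcium dye readout; 0% = DMSO vehicle and 100% = full agonist response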
An asterisk follows results filed as active; . = no result given.

SMILES	TAAR1 ag	OX1R antag-1	TAAR1 antagonist	CHO parental Ca	OX1R antag-2	GPR7 antag	nonsel antag count	TAAR1 ant conf	Ga16 ag counter	TAAR1 ag count
CCOC(=O)C1=C(COC(=O)Cc2ccc(Cl)cc2)NC(=O)NC1C (stereo not drawn)	16.9	9.8	60.2*	-15.2	-26.2	.	24.6*	41.7	7.5	4.7
CCN(CC(=O)Nc1cc(Cl)ccc1C)C(=O)C1CCN(c2ncnc3sc(C)c(C)c23)CC1	14.0	.	82.7*	.	.	.	34.1*	53.7*	9.1	5.6
CC(C(=O)NCc1ccccc1)n1c(CSCCOc2ccccc2)nc2ccccc21 (stereo not drawn)	4.2	.	-21.3	.	.	.	.	.	.	.
COc1ccc(-c2cc(C(=O)N(C)CC(=O)Nc3ccccc3Br)c3ccccc3n2)cc1OC	11.7	26.0	65.3*	-30.1	-35.2	.	28.9*	50.9*	7.9	5.6
CCOC(=O)C1CCCN(C(=O)c2cc(Nc3ccc(OC)cc3)nc3ccccc23)C1 (stereo not drawn)	12.3	18.4	48.8*	-27.8	-31.2	1.9	28.8*	45.1	7.5	4.6
COc1ccc(CCNc2oc(COc3ccc(Br)cc3)nc2C#N)cc1OC	4.9	24.5	92.7*	25.4	5.1	-1.1	47.4*	65.0*	8.7	4.2
C[C@@H]1CN([C@H](C)CO)C(=O)c2cc(Br)cnc2O[C@H]1CN(C)Cc1cccnc1	0.2	.	9.6	.	.	.	.	.	.	.
COc1ccc(CCNc2oc(COc3ccccc3F)nc2C#N)cc1	8.3	33.0	65.0*	5.7	-17.3	2.9	29.2*	52.2*	6.2	2.0
COc1ccccc1/C=C1\SC(=S)N(CCC(=O)N2CCCCC2CCO)C1=O (stereo not drawn)	7.7	0.2	-6.5	-37.3	-24.8	-10.1	.	.	.	.
O=C(/C=C/c1cn(-c2ccccc2)nc1-c1ccc2c(c1)OCCO2)NCCO	-0.3	28.8	-4.5	-20.3	-28.6	-4.2	.	.	.	.
CCOC(=O)Nc1cc(=O)c([N+](=O)[O-])c(N)[nH]1	0.3	.	-4.0	.	.	.	.	.	.	.
CNC(=O)c1cc2cccc(OC)c2oc1=O	9.3	41.9	-3.2	-5.4	-6.1	-7.2	.	.	.	.
c1ccc(-c2nc(-c3cccs3)[nH]c2-c2ccccc2)cc1	3.7	13.2	1.9	-20.3	-7.2	-9.6	.	.	.	.
O=C(NCc1cc(C(F)(F)F)ccc1Cl)c1cccc2c1C(=O)c1ccc(N3CCOCC3)cc1S2(=O)=O	17.8	-1.9	60.5*	-7.5	1.6	.	33.2*	49.9*	22.2*	21.8
COc1cc(C(=O)NCCOc2cccc3cccnc23)cc(OC)c1OC	20.3	18.5	74.0*	1.6	-18.1	-12.7	33.6*	55.1*	11.4	12.3
COC(=O)c1cc2c(c3c4cc(OC)ccc4n(C(=O)c4ccccc4)c13)C(=O)N(Cc1ccco1)C2	15.0	.	65.4*	.	.	.	29.4*	49.6*	7.3	6.3
CN(C)c1ccc(C(=O)c2ccccc2C(=O)O)c(O)c1	2.1	11.7	7.1	3.5	-14.8	-7.3	.	.	.	.
COc1ccc([C@H]2C[C@@H](O)[C@H](n3cc(COC(=O)c4ccccc4)nn3)CN2CC2CCCCC2)cc1	4.8	.	37.1	.	.	.	.	.	.	.
c1ccc(-c2cc3c(N4CCN(c5ncccn5)CC4)ncnc3s2)cc1	5.3	14.2	55.5*	-30.9	-34.6	-3.3	30.2*	50.2*	3.7	5.5
O=C(NCC1COc2ccccc2O1)C1CCN(S(=O)(=O)c2ccc(Cl)cc2)CC1 (stereo not drawn)	14.4	2.9	51.0*	-16.6	-6.0	.	24.4*	41.8	11.8*	12.3
CSCCC(NS(=O)(=O)c1ccc(Cl)cc1)C(=O)OCC(=O)N(C(C)C)C(C)C (stereo not drawn)	12.6	24.8	6.1	-14.4	-20.3	0.5	.	.	.	.
